Like-named read-outs stand apart in the source and are kept apart here.
How the values were obtained:
[1] = target: T1, apo-human transferrin (apo-hTf) (Homo sapiens, UniProt P02787); assay: Fluorescence quenching of apo-hTf; format: binding; settings: for biomolecular quenching rate constant kq: kq=Ksv/τ0; for Stern-Volmer quenching constant Ksv / number of binding sites n: pH 7.4; for quenching association constant Ka: pH 7.4, modified Stern-Volmer
Outline: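 Intrinsic fluorescence of apo-hTf in Tris-HCl pH 7.4 was titrated with test compound (Tris-HCl/2% DMSO). Conditions: excitation 280 nm, emission 290–500 nm, slits 10/5 nm, 1.0 cm quartz cell, at 296, 303, 310 and 317 K, triplicate titrations. Intensities were corrected for inner filter effect using absorbances at excitation and emission wavelengths. Ksv came from Stern-Volmer plots of F0/F vs [Q]; kq = Ksv/τ0 (τ0 ~1.0×10−8); Ka and n came from the modified Stern-Volmer equation.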

[2] = system: human colorectal adenocarcinoma cell line, HT-29; assay: MTT cell viability assay on HT-29, 72 h exposure; format: cell-based; settings: read-out: IC50 (±SD), HT-29, HT-29, 72 h of exposure
Outline: (§1)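 HT-29 was grown in McCoy's 5A with 10% FBS. MCF-7 was grown in MEM with 10% FBS and 0.01 mg/mL insulin. Both were kept at 37°C, 5% CO2, trypsinized at 70–80% confluency and seeded at 1.5×10^4 cells/well for 24 h. Cells were then exposed for 72 h to test compound in 5% DMSO/95% medium, with DMSO-medium controls. MTT was added as a 2.67 mg/mL solution for 2 h. Formazan was dissolved in 10% Triton X-100/isopropanol and read at A570 minus A620. IC50 came from a sigmoidal fit of viability vs log concentration, eight replicas, triplicate, ±SD.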

[3] = target: T1, apo-human transferrin (apo-hTf); settings: cited from earlier work; for Ka: Cp2VCl2 bound to apo-hTf
[4] = target: T1, apo-human transferrin (apo-hTf); assay: Fluorescence resonance energy transfer; format: binding; settings: for Förster critical energy transfer distance R0 / binding distance r (donor-acceptor): k^2=2/3, n=1.336, ØD=0.118; for efficiency of energy transfer E: room temperature, 1.0×10^−5 mol L^−1 each
Outline: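 Emission spectrum of 1.0×10−5 mol L−1 apo-hTf and absorption spectrum of 1.0×10−5 mol L−1 test compound were recorded in 20 mM Tris-HCl pH 7.4 at room temperature, 260–450 nm, and their spectral overlap determined. E was calculated from apo-hTf fluorescence without and with equimolar test compound. R0 and donor–acceptor distance r came from Förster equations.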

[5] = target: T1, apo-human transferrin (apo-hTf); assay: UV-Vis absorbance titration of apo-hTf; format: binding; settings: for Ka at 280 nm: absorbance at 280 nm; for Association constants, Ka, 280 nm: absorbance of apo-hTf at 280 nm
[6] = system: human breast adenocarcinoma cell line, MCF-7; assay: MTT cell viability assay on MCF-7, 72 h exposure; format: cell-based; settings: for IC50 (±SD), MCF-7: MCF-7, 72 h of exposure
Outline: as §1

[7] = target: T1, apo-human transferrin (apo-hTf); assay: Thermodynamic parameters of apo-hTf complex formation; format: binding; settings: for ∆H° / ∆S°: pH 7.4, from Ksv at 296-317 K
Outline: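 Ksv values were obtained from apo-hTf fluorescence quenching at pH 7.4 at 296, 303, 310 and 317 K. ΔH°, ΔS° and ΔG° were derived from linear regression of ln(Ksv) vs 1/T (Van't Hoff equation).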

[8] = target: T1, apo-human transferrin (apo-hTf); assay: Far-UV circular dichroism titration of apo-hTf, secondary structure content
Outline: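 Apo-hTf (4.0×10−7 mol L−1) in 2 mM Tris-HCl pH 7.4 was titrated with a 1.0×10−3 mol L−1 stock of test compound in Tris-HCl/2% DMSO, to final 0–2.4×10−6 mol L−1. Far-UV CD was recorded from 190–250 nm under nitrogen in a 1.0 cm cell: six scans at 100 nm/min. Baseline was buffer ± DMSO at room temperature. α-Helix was derived from MRE at 208 nm; β-sheet and random coil by the CD-RRG method.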

[9] = apo-hTf:Cp2VCl2 complex, ref Zhang et al. 64

T1 sequence (P02787 20-698): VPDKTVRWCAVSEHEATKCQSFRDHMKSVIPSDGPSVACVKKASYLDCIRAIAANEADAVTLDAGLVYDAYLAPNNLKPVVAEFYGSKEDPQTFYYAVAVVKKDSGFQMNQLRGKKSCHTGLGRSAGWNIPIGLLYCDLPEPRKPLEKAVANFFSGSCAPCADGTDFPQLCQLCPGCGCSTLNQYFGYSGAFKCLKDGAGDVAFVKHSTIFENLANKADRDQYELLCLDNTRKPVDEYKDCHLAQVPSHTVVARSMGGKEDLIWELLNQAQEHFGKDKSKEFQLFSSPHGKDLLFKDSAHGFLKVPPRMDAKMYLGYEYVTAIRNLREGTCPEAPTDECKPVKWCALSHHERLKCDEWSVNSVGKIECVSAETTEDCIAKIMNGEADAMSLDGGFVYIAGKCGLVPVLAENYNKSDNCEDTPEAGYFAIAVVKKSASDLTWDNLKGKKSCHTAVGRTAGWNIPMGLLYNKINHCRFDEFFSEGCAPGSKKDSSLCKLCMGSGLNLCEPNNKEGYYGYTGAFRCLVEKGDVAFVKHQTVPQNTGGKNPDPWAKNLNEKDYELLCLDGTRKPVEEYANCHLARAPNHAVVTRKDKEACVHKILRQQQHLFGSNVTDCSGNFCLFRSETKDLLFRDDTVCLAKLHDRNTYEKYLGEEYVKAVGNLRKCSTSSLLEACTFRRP

SMILES: [Cl-].[Cl-].[V+4].c1cc[cH-]c1.c1cc[cH-]c1 [Cp2VCl2]
- biomolecular quenching rate constant kq ([1]; 296 K): 3.564e+12 M⁻¹ s⁻¹
- Stern-Volmer quenching constant Ksv ([1]; 296 K): 35640 M⁻¹
- number of binding sites n ([1]; 296 K): 1.23
- quenching association constant Ka ([1]; 296 K): 444400 M⁻¹
- biomolecular quenching rate constant kq ([1]; 303 K): 4.085e+12 M⁻¹ s⁻¹
- Stern-Volmer quenching constant Ksv ([1]; 303 K): 40850 M⁻¹
- number of binding sites n ([1]; 303 K): 1.2
- quenching association constant Ka ([1]; 303 K): 337500 M⁻¹
- biomolecular quenching rate constant kq ([1]; 310 K): 4.26e+12 M⁻¹ s⁻¹
- Stern-Volmer quenching constant Ksv ([1]; 310 K): 42600 M⁻¹
- number of binding sites n ([1]; 310 K): 1.16
- quenching association constant Ka ([1]; 310 K): 240500 M⁻¹
- biomolecular quenching rate constant kq ([1]; 317 K): 4.936e+12 M⁻¹ s⁻¹
- Stern-Volmer quenching constant Ksv ([1]; 317 K): 49360 M⁻¹
- number of binding sites n ([1]; 317 K): 1.11
- quenching association constant Ka ([1]; 317 K): 159800 M⁻¹
- IC50 [2]: 33 µM
- Ka ([3]; ref Du et al. 63): 137000 M⁻¹
- Ka ([3]; ref Zhang et al. 64): 32800 M⁻¹
- Ksv [3, 9]: 30400 M⁻¹
- kq [3, 9]: 3.04e+12 M⁻¹ s⁻¹
- Förster critical energy transfer distance R0 [4]: 1.78 nm
- binding distance r (donor-acceptor) [4]: 2.08 nm
- efficiency of energy transfer E [4]: 0.281
- Ka at 280 nm [5]: 3240 M⁻¹
- Ka at 361 nm ([5]; absorbance at 361 nm): 2670 M⁻¹
- Association constants, Ka, 280 nm ([5]; pH 7.4): 3.24 10^3 M^−1
- Association constants, Ka, 361 nm ([5]; absorbance of apo-hTf at 361 nm, pH 7.4): 2.67 10^3 M^−1
- IC50 ([6]; read-out: IC50 (±SD), MCF-7, MCF-7, 72 h of exposure): 50 µM
- ∆G° ([7]; 296 K): -6.169 kcal/mol
- ∆G° ([7]; 303 K): -6.379 kcal/mol
- ∆G° ([7]; 310 K): -6.587 kcal/mol
- ∆G° ([7]; 317 K): -6.797 kcal/mol
- ∆H° [7]: 2.713 kcal/mol
- ∆S° [7]: 125.52 J/mol K
- other secondary structure content of apo-hTf ([8]; compound concentration 0.4 (M)): 20%
- random coil content of apo-hTf ([8]; compound concentration 0.4 (M)): 33.7%
- α-helix content of apo-hTf ([8]; compound concentration 0.4 (M)): 28.4%
- β-sheet content of apo-hTf ([8]; compound concentration 0.4 (M)): 17.9%
- other secondary structure content of apo-hTf ([8]; compound concentration 0.8 (M)): 20.1%
- random coil content of apo-hTf ([8]; compound concentration 0.8 (M)): 33.9%
- α-helix content of apo-hTf ([8]; compound concentration 0.8 (M)): 27.9%
- β-sheet content of apo-hTf ([8]; compound concentration 0.8 (M)): 18.1%
- other secondary structure content of apo-hTf ([8]; compound concentration 1.2 (M)): 20.4%
- random coil content of apo-hTf ([8]; compound concentration 1.2 (M)): 34.1%
- α-helix content of apo-hTf ([8]; compound concentration 1.2 (M)): 27.2%
- β-sheet content of apo-hTf ([8]; compound concentration 1.2 (M)): 18.3%
- other secondary structure content of apo-hTf ([8]; compound concentration 1.6 (M)): 20.7%
- random coil content of apo-hTf ([8]; compound concentration 1.6 (M)): 34.3%
- α-helix content of apo-hTf ([8]; compound concentration 1.6 (M)): 26.5%
- β-sheet content of apo-hTf ([8]; compound concentration 1.6 (M)): 18.5%
- other secondary structure content of apo-hTf ([8]; compound concentration 2 (M)): 20.8%
- random coil content of apo-hTf ([8]; compound concentration 2 (M)): 34.5%
- α-helix content of apo-hTf ([8]; compound concentration 2 (M)): 25.8%
- β-sheet content of apo-hTf ([8]; compound concentration 2 (M)): 18.9%
- other secondary structure content of apo-hTf ([8]; compound concentration 2.4 (M)): 21.1%
- random coil content of apo-hTf ([8]; compound concentration 2.4 (M)): 34.6%
- α-helix content of apo-hTf ([8]; compound concentration 2.4 (M)): 25.1%
- β-sheet content of apo-hTf ([8]; compound concentration 2.4 (M)): 19.2%

SMILES: [Cl][Zr+2][Cl].c1cc[cH-]c1.c1cc[cH-]c1 [Cp2ZrCl2]
- biomolecular quenching rate constant kq ([1]; 296 K): 2.39e+11 M⁻¹ s⁻¹
- Stern-Volmer quenching constant Ksv ([1]; 296 K): 2390 M⁻¹
- number of binding sites n ([1]; 296 K): 1.07
- quenching association constant Ka ([1]; 296 K): 4400 M⁻¹
- biomolecular quenching rate constant kq ([1]; 303 K): 1.97e+11 M⁻¹ s⁻¹
- Stern-Volmer quenching constant Ksv ([1]; 303 K): 1970 M⁻¹
- number of binding sites n ([1]; 303 K): 1.03
- quenching association constant Ka ([1]; 303 K): 2600 M⁻¹
- biomolecular quenching rate constant kq ([1]; 310 K): 1.79e+11 M⁻¹ s⁻¹
- Stern-Volmer quenching constant Ksv ([1]; 310 K): 1790 M⁻¹
- number of binding sites n ([1]; 310 K): 1.01
- quenching association constant Ka ([1]; 310 K): 2000 M⁻¹
- biomolecular quenching rate constant kq ([1]; 317 K): 1.5e+11 M⁻¹ s⁻¹
- Stern-Volmer quenching constant Ksv ([1]; 317 K): 1500 M⁻¹
- number of binding sites n ([1]; 317 K): 1
- quenching association constant Ka ([1]; 317 K): 1600 M⁻¹
- IC50 [2]: 774 µM
- Förster critical energy transfer distance R0 [4]: 7.3 nm
- binding distance r (donor-acceptor) [4]: 10.03 nm
- efficiency of energy transfer E [4]: 0.129
- Ka at 280 nm [5]: 2220 M⁻¹
- Association constants, Ka, 280 nm ([5]; pH 7.4): 2.22 10^3 M^−1
- IC50 (±SD), MCF-7 [6]: proliferative activity
- IC50 (±SD), MCF-7 ([6]; listed as Cp^2ZrCl^2): Proliferative
- ∆G° ([7]; 296 K): -4.57 kcal/mol
- ∆G° ([7]; 303 K): -4.584 kcal/mol
- ∆G° ([7]; 310 K): -4.598 kcal/mol
- ∆G° ([7]; 317 K): -4.613 kcal/mol
- ∆H° [7]: -3.975 kcal/mol
- ∆S° [7]: 8.41 J/mol K
- other secondary structure content of apo-hTf ([8]; compound concentration 0.4 (M)): 18.9%
- random coil content of apo-hTf ([8]; compound concentration 0.4 (M)): 33.8%
- α-helix content of apo-hTf ([8]; compound concentration 0.4 (M)): 29.2%
- β-sheet content of apo-hTf ([8]; compound concentration 0.4 (M)): 18.1%
- other secondary structure content of apo-hTf ([8]; compound concentration 0.8 (M)): 18.8%
- random coil content of apo-hTf ([8]; compound concentration 0.8 (M)): 33.9%
- α-helix content of apo-hTf ([8]; compound concentration 0.8 (M)): 29.1%
- β-sheet content of apo-hTf ([8]; compound concentration 0.8 (M)): 18.2%
- other secondary structure content of apo-hTf ([8]; compound concentration 1.2 (M)): 18.8%
- random coil content of apo-hTf ([8]; compound concentration 1.2 (M)): 33.9%
- α-helix content of apo-hTf ([8]; compound concentration 1.2 (M)): 29%
- β-sheet content of apo-hTf ([8]; compound concentration 1.2 (M)): 18.3%
- other secondary structure content of apo-hTf ([8]; compound concentration 1.6 (M)): 18.9%
- random coil content of apo-hTf ([8]; compound concentration 1.6 (M)): 33.9%
- α-helix content of apo-hTf ([8]; compound concentration 1.6 (M)): 28.8%
- β-sheet content of apo-hTf ([8]; compound concentration 1.6 (M)): 18.4%
- other secondary structure content of apo-hTf ([8]; compound concentration 2 (M)): 18.9%
- random coil content of apo-hTf ([8]; compound concentration 2 (M)): 34%
- α-helix content of apo-hTf ([8]; compound concentration 2 (M)): 28.6%
- β-sheet content of apo-hTf ([8]; compound concentration 2 (M)): 18.5%
- other secondary structure content of apo-hTf ([8]; compound concentration 2.4 (M)): 18.9%
- random coil content of apo-hTf ([8]; compound concentration 2.4 (M)): 34.1%
- α-helix content of apo-hTf ([8]; compound concentration 2.4 (M)): 28.4%
- β-sheet content of apo-hTf ([8]; compound concentration 2.4 (M)): 18.6%
